One block for each molecule: values may come before it.
How the values were obtained:
[1] = target: Protein kinase C gamma type (Homo sapiens, UniProt P05129); test: Inhibition of Protein kinase C gamma (PKC-gamma)
Procedure, shortened: (§1)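 Recombinant human PKCα, PKCγ or PKCβII (5–10 mU) phosphorylating histone H1 (0.1 mg/mL) with 33P-ATP, total ATP 10 µM. Buffer 50 mM Hepes pH 7.4 with Triton X-100, CaCl2, Mg acetate, phosphatidylserine and diacylglycerol. Run 40 min at room temperature, stopped with phosphoric acid, then P30 filter counting. IC50 from 6–10 concentrations; ≥3 experiments in duplicate; ± SEM.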

[2] = target: Glycogen synthase kinase-3 beta (Homo sapiens) (UniProt P49841); test: Inhibition of Glycogen synthase kinase-3beta (GSK3-beta) at 1 uM; conditions: Oryctolagus cuniculus
[3] = Inhibition of Casein Kinase I; set-up: species or system Rattus norvegicus
Procedure, shortened: (§2)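 Reaction started with 30–150 ng kinase, run 1 h at 30 °C. Peptides captured on streptavidin plates and counted. IC50 from 6–10 concentrations; ≥3 experiments in duplicate; ± SEM.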

CaM kinase II = CaM kinase II (Homo sapiens, UniProt Q13557+Q13555+Q13554+Q9UQM7); test: Inhibition of Calcium/calmodulin-dependent protein kinase II; type: protein assay, Rattus norvegicus
[4] = target: Cyclin-dependent kinase 1 (Homo sapiens, UniProt P06493); test: Inhibition of Cyclin-dependent kinase 1; procedure, shortened: as §2
[5] = target: Cyclin-dependent kinase 2 (Homo sapiens, UniProt P24941); test: Inhibition of Cyclin-dependent kinase 2 (CDK2); procedure, shortened: as §2
[6] = target: Protein kinase C alpha type (Homo sapiens, UniProt P17252); test: Inhibition of Protein kinase C alpha
Procedure, shortened: as §1, with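 “counting.” for “counting. IC50 from 6–10 concentrations; ≥3 experiments in duplicate; ± SEM.”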

[7] = target: Protein kinase C beta type (Homo sapiens, UniProt P05771); test: Inhibition of Protein kinase C beta 2
Procedure, shortened: as §1, with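 “counting.” for “counting. IC50 from 6–10 concentrations; ≥3 experiments in duplicate; ± SEM.”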

[8] = Inhibitory activity against Protein kinase A was determined
[9] = target: Protein kinase C theta type (Homo sapiens, UniProt Q04759); test: Inhibition of Protein kinase C theta
Procedure, shortened: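 Recombinant human PKCθ (5–10 mU) with histone H1 (0.1 mg/mL) and 33P-ATP, total ATP 10 µM, in 8 mM MOPS pH 7.0, 0.2 mM EDTA, 10 mM Mg acetate. Run 40 min at room temperature, stopped with phosphoric acid, then P30 filter counting. IC50 from 6–10 concentrations; ≥3 experiments in duplicate; ± SEM.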

[10] = Inhibition of Vascular endothelial growth factor receptor 2; set-up: species or system Homo sapiens; procedure, shortened: as §2

Sequence of Protein kinase C theta type (Q04759 whole entry): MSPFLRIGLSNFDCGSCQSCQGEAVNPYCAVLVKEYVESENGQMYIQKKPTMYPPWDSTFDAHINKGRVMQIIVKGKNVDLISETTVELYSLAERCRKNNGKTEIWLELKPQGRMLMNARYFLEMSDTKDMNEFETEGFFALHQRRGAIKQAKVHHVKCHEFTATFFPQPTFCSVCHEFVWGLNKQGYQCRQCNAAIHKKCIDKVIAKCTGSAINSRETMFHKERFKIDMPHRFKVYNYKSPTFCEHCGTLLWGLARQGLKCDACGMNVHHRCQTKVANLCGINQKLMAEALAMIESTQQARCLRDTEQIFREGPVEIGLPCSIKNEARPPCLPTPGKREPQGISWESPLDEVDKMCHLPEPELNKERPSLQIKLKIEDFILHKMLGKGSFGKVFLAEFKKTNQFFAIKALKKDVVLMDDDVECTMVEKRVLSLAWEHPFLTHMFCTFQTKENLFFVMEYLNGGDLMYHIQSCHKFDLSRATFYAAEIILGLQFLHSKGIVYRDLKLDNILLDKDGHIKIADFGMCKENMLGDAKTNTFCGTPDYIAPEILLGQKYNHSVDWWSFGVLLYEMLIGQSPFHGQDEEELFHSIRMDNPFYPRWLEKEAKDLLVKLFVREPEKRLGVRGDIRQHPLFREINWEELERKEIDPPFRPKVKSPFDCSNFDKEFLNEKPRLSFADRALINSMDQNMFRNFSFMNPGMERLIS
Sequence of Protein kinase C beta type (P05771 whole entry): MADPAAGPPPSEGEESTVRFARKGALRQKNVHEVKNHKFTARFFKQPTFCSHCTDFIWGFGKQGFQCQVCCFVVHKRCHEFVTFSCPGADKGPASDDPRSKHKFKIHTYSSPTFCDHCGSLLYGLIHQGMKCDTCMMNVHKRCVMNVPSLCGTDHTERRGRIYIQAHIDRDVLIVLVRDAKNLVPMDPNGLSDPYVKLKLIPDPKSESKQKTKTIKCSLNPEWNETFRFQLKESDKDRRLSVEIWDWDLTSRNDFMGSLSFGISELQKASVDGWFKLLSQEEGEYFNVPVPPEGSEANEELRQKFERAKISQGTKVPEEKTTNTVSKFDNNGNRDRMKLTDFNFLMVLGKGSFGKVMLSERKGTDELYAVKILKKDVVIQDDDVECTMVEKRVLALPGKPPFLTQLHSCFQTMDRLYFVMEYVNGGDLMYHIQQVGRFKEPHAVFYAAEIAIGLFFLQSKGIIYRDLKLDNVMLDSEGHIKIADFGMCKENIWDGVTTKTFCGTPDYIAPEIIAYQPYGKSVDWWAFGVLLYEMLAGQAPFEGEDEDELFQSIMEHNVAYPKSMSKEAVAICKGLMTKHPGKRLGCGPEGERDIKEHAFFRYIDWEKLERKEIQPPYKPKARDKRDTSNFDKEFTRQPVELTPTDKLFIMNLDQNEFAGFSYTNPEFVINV
Sequence of Cyclin-dependent kinase 1 (P06493 whole entry): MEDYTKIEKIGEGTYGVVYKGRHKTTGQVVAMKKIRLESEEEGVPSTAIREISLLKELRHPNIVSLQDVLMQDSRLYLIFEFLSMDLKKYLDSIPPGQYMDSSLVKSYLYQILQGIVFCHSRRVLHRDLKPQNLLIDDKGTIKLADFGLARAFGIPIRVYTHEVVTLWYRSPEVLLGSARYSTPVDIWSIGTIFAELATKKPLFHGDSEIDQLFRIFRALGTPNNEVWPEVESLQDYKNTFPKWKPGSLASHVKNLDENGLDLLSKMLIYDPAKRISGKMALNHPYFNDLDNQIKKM
Sequence of Glycogen synthase kinase-3 beta (Homo sapiens) (P49841 whole entry, looked up): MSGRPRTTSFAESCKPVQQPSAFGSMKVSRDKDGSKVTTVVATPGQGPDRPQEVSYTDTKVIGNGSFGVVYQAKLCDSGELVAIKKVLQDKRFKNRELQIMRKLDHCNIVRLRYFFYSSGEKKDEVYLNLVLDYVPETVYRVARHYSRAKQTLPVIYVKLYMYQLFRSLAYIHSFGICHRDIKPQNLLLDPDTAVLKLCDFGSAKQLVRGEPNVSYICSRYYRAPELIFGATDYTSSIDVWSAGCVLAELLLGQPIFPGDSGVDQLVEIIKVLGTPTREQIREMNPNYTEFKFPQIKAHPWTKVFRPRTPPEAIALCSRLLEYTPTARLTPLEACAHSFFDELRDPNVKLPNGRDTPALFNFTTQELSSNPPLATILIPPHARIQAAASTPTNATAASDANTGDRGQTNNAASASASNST

IC50 [1]: > 10000 nM
SMILES: O=C1NC(=O)C2=C1c1cn(c3ncccc13)CCOCCOCCn1cc2c2cccnc21

IC50 [1]: 2670 nM
SMILES: O=C1NC(=O)C2=C1c1cn(c3ccccc13)CCOCCOCCn1cc2c2cccnc21

IC50 [1]: 3300 nM
SMILES: O=C1NC(=O)C2=C1c1cn(c3ccccc13)CCOCCOCCOCCOCCn1cc2c2ccccc21

inhibition [2]: 51%
SMILES: CN1C(=O)C2=C(C1=O)c1cn(c3ncccc13)CCOCCOCCn1cc2c2ccccc21

IC50 [3]: > 10000 nM
IC50 (CaM kinase II): > 10000 nM
IC50 [4]: 4430 nM
IC50 [5]: 2440 nM
IC50 [1]: 1340 nM
IC50 [6]: 673 nM
IC50 [7]: 46 nM
IC50 [8]: > 10000 nM
IC50 [9]: 835 nM
IC50 [10]: 3560 nM
SMILES: O=C1NC(=O)C2=C1c1cn(c3ccccc13)CCOCCOCCOCCn1cc2c2cccnc21 [INDOLYLYLMALEIMIDE 1]

IC50 [1]: > 10000 nM
SMILES: O=C1NC(=O)C2=C1c1cn(c3ncccc13)CCOCCOCCOCCOCCOCCn1cc2c2cccnc21

IC50 [1]: 5170 nM
SMILES: O=C1NC(=O)C2=C1c1cn(c3ccccc13)CCOCCOCCOCCOCCOCCn1cc2c2ccccc21

inhibition [2]: 54%
SMILES: CN1C(=O)C2=C(C1=O)c1cn(c3ccccc13)CCOCCOCCOCCn1cc2c2ccccc21

IC50 [1]: 2730 nM
SMILES: O=C1NC(=O)C2=C1c1cn(c3ccccc13)CCOCCOCCn1cc2c2ccccc21

IC50 [3]: > 10000 nM
IC50 [4]: 1250 nM
IC50 [5]: 992 nM
IC50 [1]: 1200 nM
IC50 [6]: 86 nM
IC50 [7]: 6 nM
IC50 [8]: > 10000 nM
IC50 [9]: 65 nM
IC50 [10]: 1450 nM
SMILES: O=C1NC(=O)C2=C1c1cn(c3ccccc13)CCOCCOCCOCCn1cc2c2ccccc21 [INDOLYLYLMALEIMIDE 2]

Reference: ChEMBL document CHEMBL1145082 (J Med Chem, 2003)
